# According to ChEMBL document CHEMBL1151693, “Design, synthesis, and pharmacological evaluation of N-bicyclo-5-chloro-1H-indole-2-carboxamide derivatives as potent glycogen phosphorylase inhibitors” (Bioorg Med Chem, 2008):
# Tests used:
# [1] = target: T1, Glycogen phosphorylase, liver form (Homo sapiens, UniProt P06737); assay: Inhibition of active form of human liver glycogen phosphorylase
# T1 sequence (P06737 whole entry): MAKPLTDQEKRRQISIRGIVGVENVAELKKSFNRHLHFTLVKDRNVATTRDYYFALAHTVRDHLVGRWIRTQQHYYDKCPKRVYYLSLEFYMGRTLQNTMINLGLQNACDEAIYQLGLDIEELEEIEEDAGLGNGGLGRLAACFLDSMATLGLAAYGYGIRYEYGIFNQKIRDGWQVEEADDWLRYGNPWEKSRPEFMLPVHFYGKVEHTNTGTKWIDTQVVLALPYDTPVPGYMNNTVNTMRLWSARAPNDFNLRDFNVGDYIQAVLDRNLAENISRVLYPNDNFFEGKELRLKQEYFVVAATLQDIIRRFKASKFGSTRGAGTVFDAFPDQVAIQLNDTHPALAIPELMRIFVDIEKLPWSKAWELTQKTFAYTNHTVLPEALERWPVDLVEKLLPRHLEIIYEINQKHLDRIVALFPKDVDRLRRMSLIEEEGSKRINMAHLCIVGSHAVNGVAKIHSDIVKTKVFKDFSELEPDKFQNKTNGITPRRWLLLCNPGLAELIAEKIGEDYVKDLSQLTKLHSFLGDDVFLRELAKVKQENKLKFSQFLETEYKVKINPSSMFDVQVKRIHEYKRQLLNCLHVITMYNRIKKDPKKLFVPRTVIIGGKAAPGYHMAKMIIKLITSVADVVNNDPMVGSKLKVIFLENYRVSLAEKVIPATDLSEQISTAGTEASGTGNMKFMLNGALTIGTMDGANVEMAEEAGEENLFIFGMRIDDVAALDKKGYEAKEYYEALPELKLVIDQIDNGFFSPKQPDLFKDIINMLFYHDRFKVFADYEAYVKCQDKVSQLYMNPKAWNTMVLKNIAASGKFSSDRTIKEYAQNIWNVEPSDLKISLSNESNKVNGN
# Mus musculus [2] = assay: Hypoglycemic activity in db/db mouse assessed as reduction of plasma glucose at 10 mg/kg, po after 2 hrs relative to control; assay type: functional; parameters: scale not given: the % may be the effect or the level left
# Summary of the method: (§1)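 Diabetic db/db mice were dosed orally. Plasma glucose was measured 2 h post-dose in drug-treated and vehicle-treated control animals. Activity is the percent decrease in plasma glucose versus the vehicle controls. Significance versus control was tested by Dunnett's test or Student's t-test.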
# [3] = Tmax in Sprague-Dawley rat at 3 mg/kg, po; assay type: ADME, organism-based; parameters: dose 3 mg/kg, route oral; settings: in vivo
# Summary of the method: (§2)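 Pharmacokinetics were determined in male SD rats after intravenous or oral administration.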
# Mus musculus [4] = assay: Hypoglycemic activity in db/db mouse assessed as reduction of plasma glucose at 3 mg/kg, po after 2 hrs relative to control; assay type: functional; parameters: scale not given: the % may be the effect or the level left; summary of the method: as §1
# [5] = AUC (0 to infinity) in Sprague-Dawley rat at 3 mg/kg, po; assay type: ADME, organism-based; parameters: time infinity, dose 3 mg/kg, route oral; settings: plasma; summary of the method: as §2
# [6] = AUC (0 to infinity) in Sprague-Dawley rat at 1 mg/kg, iv; assay type: ADME, organism-based; parameters: time infinity, dose 1 mg/kg, route intravenous; settings: plasma; summary of the method: as §2
# [7] = Half life in Sprague-Dawley rat at 1 mg/kg, iv; assay type: ADME, organism-based; parameters: dose 1 mg/kg, route intravenous; settings: in vivo; summary of the method: as §2
# [8] = Total clearance in Sprague-Dawley rat at 1 mg/kg, iv; assay type: ADME, organism-based; parameters: dose 1 mg/kg, route intravenous; settings: in vivo; summary of the method: as §2
# [9] = Oral bioavailability in Sprague-Dawley rat at 3 mg/kg; assay type: ADME, organism-based; settings: in vivo; summary of the method: as §2
# Hepatocyte = assay: Inhibition of glucagon-induced glucose output in cultured rat primary hepatocytes; assay type: functional, cell-based
# [10] = Volume of distribution in Sprague-Dawley rat at 1 mg/kg, iv; assay type: ADME, organism-based; parameters: dose 1 mg/kg, route intravenous; settings: in vivo; summary of the method: as §2
# [11] = Cmax in Sprague-Dawley rat at 3 mg/kg, po; assay type: ADME, organism-based; parameters: dose 3 mg/kg, route oral; settings: in vivo; summary of the method: as §2
# Mus musculus [12] = assay: Hypoglycemic activity in db/db mouse assessed as reduction of plasma glucose at 30 mg/kg, po after 2 hrs relative to control; assay type: functional; parameters: scale not given: the % may be the effect or the level left; summary of the method: as §1
structure (smiles),measurement,setting,value
O=C(Nc1ccc2c(c1F)CCC(F)(F)C2O)c1cc2cc(Cl)ccc2[nH]1 (configuration not stated),IC50,[1],0.048 µM
O=C(Nc1c(F)cc2c(c1F)CCC(F)(F)C2O)c1cc2cc(Cl)ccc2[nH]1 (configuration not stated),IC50,[1],0.036 µM
O=C(Nc1c(F)cc2c(c1F)CCC(F)(F)[C@H]2O)c1cc2cc(Cl)ccc2[nH]1,IC50,[1],0.16 µM
O=C(Nc1c(F)cc2c(c1F)CCC(F)(F)[C@@H]2O)c1cc2cc(Cl)ccc2[nH]1,Activity,Mus musculus [2],26%
same,Tmax,[3],0.5 h
same,Activity,Mus musculus [4],14%
same,AUC(0-inf),[5],2780 ng·h/mL
same,AUC(0-inf),[6],930 ng·h/mL
same,IC50,[1],0.02 µM
same,half-life,[7],12 h
same,clearance,[8],17.9 mL/min/kg
same,bioavailability,[9],100%
same,IC50,Hepatocyte,0.69 µM
same,Vd,[10],18.1 L/kg
same,Cmax,[11],785 ng/mL
CC1(C)CCc2cc(NC(=O)c3cc4cc(Cl)ccc4[nH]3)ccc2C1O (configuration not stated),IC50,[1],> 10 µM
O=C(N[C@@H](Cc1ccc(F)cc1)C(=O)N1CCC(O)CC1)c1cc2cc(Cl)ccc2[nH]1,Activity,Mus musculus [12],24%
